Measurements from BindingDB's records for doi:10.1021/jm00037a004 (Research Biochemicals International, 1994).

Each compound was assayed against Sodium-dependent dopamine transporter (Rattus norvegicus, UniProt P23977) (assay: Binding affinity for dopamine transporters in rat brain tissue.).
Sequence of Sodium-dependent dopamine transporter (P23977 whole entry): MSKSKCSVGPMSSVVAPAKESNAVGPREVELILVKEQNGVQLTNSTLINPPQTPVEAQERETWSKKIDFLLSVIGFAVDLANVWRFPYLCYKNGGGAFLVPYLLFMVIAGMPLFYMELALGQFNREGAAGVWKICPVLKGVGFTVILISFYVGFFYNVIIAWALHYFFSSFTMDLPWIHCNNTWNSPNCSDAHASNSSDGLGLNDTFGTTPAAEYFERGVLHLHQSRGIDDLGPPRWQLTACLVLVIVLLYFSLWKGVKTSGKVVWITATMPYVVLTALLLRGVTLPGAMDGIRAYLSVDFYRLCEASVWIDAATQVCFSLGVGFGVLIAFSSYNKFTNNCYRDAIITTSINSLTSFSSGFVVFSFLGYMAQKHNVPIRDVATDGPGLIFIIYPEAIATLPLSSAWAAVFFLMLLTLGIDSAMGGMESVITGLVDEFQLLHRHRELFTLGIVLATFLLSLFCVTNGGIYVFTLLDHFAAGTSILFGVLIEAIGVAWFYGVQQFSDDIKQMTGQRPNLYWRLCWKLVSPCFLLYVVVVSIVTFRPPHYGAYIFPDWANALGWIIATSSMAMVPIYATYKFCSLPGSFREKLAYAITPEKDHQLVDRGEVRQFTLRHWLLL
Procedure, shortened: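 Crude membrane fraction from rat corpus striatum homogenate. Nonspecific binding defined with 30 μM methylphenidate. Each agent tested at six concentrations in duplicate. Concentration-inhibition curves computer-fit for IC50 ± SEM, converted to Ki = IC50/(1 + [L/Kd]).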
Work on `CC(C)OC(=O)[C@H]1C(c2cc[c]([Sn]([CH3])([CH3])[CH3])cc2)C[C@H]2CCC1N2CCF` (stereo partly drawn) [(2S,5R)-8-(2-Fluoro-ethyl)-3-(4-trimethylstannanyl-phenyl)-8-aza-bicyclo[3.2.1]octane-2-carboxylic acid isopropyl ester] yielded a Ki of 1.15 µM.
In the case of `COC(=O)[C@H]1C(c2cc[c]([Sn]([CH3])([CH3])[CH3])cc2)C[C@H]2CCC1N2CCF` (stereo partly drawn) [(2S,5R)-8-(2-Fluoro-ethyl)-3-(4-trimethylstannanyl-phenyl)-8-aza-bicyclo[3.2.1]octane-2-carboxylic acid methyl ester], the Ki is reported as > 10 µM.
With `CC(C)OC(=O)[C@H]1C(c2cc[c]([Sn]([CH3])([CH3])[CH3])cc2)C[C@H]2CCC1N2CCCF` (stereo partly drawn) [(2S,5R)-8-(3-Fluoro-propyl)-3-(4-trimethylstannanyl-phenyl)-8-aza-bicyclo[3.2.1]octane-2-carboxylic acid isopropyl ester] the Ki was > 10 µM.
`COC(=O)[C@H]1C(c2cc[c]([Sn]([CH3])([CH3])[CH3])cc2)C[C@H]2CCC1N2CCCF` (stereo partly drawn) [(2S,5R)-8-(3-Fluoro-propyl)-3-(4-trimethylstannanyl-phenyl)-8-aza-bicyclo[3.2.1]octane-2-carboxylic acid methyl ester] was tested, and the Ki was > 10 µM.
